Test results published in ChEMBL document CHEMBL1134485, “Diguanidino and "reversed" diamidino 2,5-diarylfurans as antimicrobial agents” (2001).
≈ marks a conversion by molar mass, not a printed value.

Assays:
Candida albicans [1] = test: In vitro minimum inhibitory concentration against Candida albicans.; format: functional
[2] = test system: Mycobacterium tuberculosis; test: In vitro minimum inhibitory concentration required to inhibit Mycobacterium tuberculosis; format: functional
How it was run: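 M. tuberculosis H37Rv grown in BACTEC 12B medium; fluorometric broth microdilution (Microplate Alamar Blue Assay). […] MIC = lowest concentration reducing relative fluorescence units by ≥90% relative to control culture. Testing done by TAACF.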

Candida albicans [3] = test: In vitro minimum fungicidal concentration against Candida albicans.; format: functional
How it was run: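 Yeast MFC: after broth macrodilution (RPMI 1640/MOPS pH 7.0, 0.5 × 10³ to 2.5 × 10³ CFU/mL, 35 °C, 48 h or 72 h for C. neoformans, drug 100 to 0.09 µg/mL), 100 µL from tubes with complete inhibition plated on Sabouraud agar; lowest concentration yielding three or fewer colonies recorded.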

Nucleic Acid [4] = test system: Nucleic Acid
Nucleic Acid [5] = test system: Nucleic Acid; remark: listed apart in the source
Nucleic Acid [6] = test: DNA binding affinity to poly dA.dT; format: nucleic-acid assay
Aspergillus fumigatus [7] = test: Antimicrobial activity against Aspergillus fumigatus (MIC); format: functional
Aspergillus fumigatus [8] = test: In vitro minimum fungicidal concentration required to inhibit Aspergillus fumigatus(MFC); format: functional
How it was run: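 Mould MFC: 100 µL aliquots from macrodilution tubes (RPMI 1640/MOPS pH 7.0, 0.5 × 10³ to 2.5 × 10³ CFU/mL conidial inoculum, 30 °C, 48-72 h, drug 100 to 0.09 µg/mL) showing complete growth inhibition plated on Sabouraud agar; MFC taken as lowest drug concentration giving three or fewer colonies.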

Row | Compound | MIC (Candida albicans [1]) [µg/mL] | MIC [2] [µg/mL] | MFC (Candida albicans [3]) [µg/mL] | ΔTm (Nucleic Acid [4]) | ΔTm (Nucleic Acid [5]) | ΔTm (Nucleic Acid [6]) | MIC (Aspergillus fumigatus [7]) [µg/mL] | MFC (Aspergillus fumigatus [8]) [µg/mL]
1 | Cc1cc(NC(=N)c2ccccc2)ccc1-c1ccc(-c2ccc(NC(=N)c3ccccc3)cc2C)o1 | 3.12 (≈ 6.44 µM) | 3.13 (≈ 6.46 µM) | 6.25 (≈ 12.9 µM) | 24.9 | 7.8 | – | – | –
2 | Cc1cc(NC(=N)c2ccc3ccccc3n2)ccc1-c1ccc(-c2ccc(NC(=N)c3ccc4ccccc4n3)cc2C)o1 | 100 (≈ 170 µM) | – | 100 (≈ 170 µM) | – | 1.1 | 7.5 | 100 (≈ 170 µM) | –
3 | Cl.Cl.N=C(N)Nc1ccc(-c2ccc(-c3ccc(NC(=N)N)cc3Cl)o2)c(Cl)c1 | 10 | 4 | 100 | 26.1 | 4.7 | – | 100 | 100
